Results published in ChEMBL document CHEMBL1121611, “Synthesis and antileukemic activity of 1-methyl-2,5-diphenyl-3,4-bis(hydroxymethyl)-, 1,2,3-triphenyl-4,5-bis(hydroxymethyl)-, and 1-methyl-2,3-diphenyl-4,5-bis(hydroxymethyl)pyrrole bis(N-methylcarbamate)” (1980).

Columns and labels:
Type in all cases: functional, Mus musculus
P388 [1] = assay: Compound was tested against P388 Lymphocytic Leukemia for %survival of mice measured as treated versus control at dose of 25 mg/kg
How it was run: (§1)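 Male CD1F1 mice inoculated ip with ascitic fluid holding ca. 6 × 10^6 P388 cells. Drug given ip as a distilled water-Tween 80 suspension, nine daily doses starting 24 h after tumor inoculation. Median survival time of treated mice compared with untreated controls and expressed as % T/C; % T/C ≥ 120 counted as significant.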

P388 [2] = assay: Animal weight loss was tested for P388 Lymphocytic Leukemia and measured for change in weight, in treated and control mice at dose of 25 mg/kg; set-up: unit not given here
How it was run: (§2)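 P388 leukemia was induced by ip inoculation of ascitic fluid containing ca. 6 × 10^6 cells into male CD1F1 mice. Drug was given ip as a distilled water–Tween 80 suspension, nine daily doses starting 24 h after tumor inoculation. Body weight change was recorded on day 5, i.e. 4 days after the first injection, in treated and untreated control groups.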

P388 [3] = assay: Toxicity against P388 Lymphocytic Leukemia and measured for number of mice survived after five days of 50 mg/kg drug administration out of 6 mice tested
How it was run: (§3)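 Male CD1F1 mice given ip ascitic fluid with ca. 6 × 10^6 P388 cells, then ip dosing in a distilled water-Tween 80 suspension, nine daily doses beginning 24 h post-inoculation. Surviving mice counted on day 5, i.e., 4 days after the first compound injection.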

P388 [4] = assay: Animal weight loss was tested for P388 Lymphocytic Leukemia and measured for change in weight, in treated and control mice at dose of 12.5 mg/kg; set-up: unit not given here; how it was run: as §2
P388 [5] = assay: Compound was tested against P388 Lymphocytic Leukemia for %survival of mice measured as treated versus control at dose of 100 mg/kg; how it was run: as §1
P388 [6] = assay: Animal weight loss was tested for P388 Lymphocytic Leukemia and measured for change in weight, in treated and control mice at dose of 100 mg/kg; set-up: unit not given here; how it was run: as §2
P388 [7] = assay: Compound was tested against P388 Lymphocytic Leukemia for %survival of mice measured as treated versus control at dose of 50 mg/kg; how it was run: as §1
P388 [8] = assay: Compound was tested against P388 Lymphocytic Leukemia for %survival of mice measured as treated versus control at dose of 6.25 mg/kg; how it was run: as §1
P388 [9] = assay: Toxicity against P388 Lymphocytic Leukemia and measured for number of mice survived after five days of 6.25 mg/kg drug administration out of 6 mice tested; how it was run: as §3
P388 [10] = assay: Animal weight loss was tested for P388 Lymphocytic Leukemia and measured for change in weight, in treated and control mice at dose of 6.25 mg/kg; how it was run: as §2
P388 [11] = assay: Toxicity against P388 Lymphocytic Leukemia and measured for number of mice survived after five days of 25 mg/kg drug administration out of 6 mice tested; how it was run: as §3
P388 [12] = assay: Animal weight loss was tested for P388 Lymphocytic Leukemia and measured for change in weight, in treated and control mice at dose of 50 mg/kg; set-up: unit not given here; how it was run: as §2
P388 [13] = assay: Compound was tested against P388 Lymphocytic Leukemia for %survival of mice measured as treated versus control at dose of 12.5 mg/kg; how it was run: as §1
P388 [14] = assay: Toxicity against P388 Lymphocytic Leukemia and measured for number of mice survived after five days of 100 mg/kg drug administration out of 6 mice tested; how it was run: as §3
P388 [15] = assay: Toxicity against P388 Lymphocytic Leukemia and measured for number of mice survived after five days of 12.5 mg/kg drug administration out of 6 mice tested; how it was run: as §3
P388 [16] = assay: Animal weight loss was tested for P388 Lymphocytic Leukemia and measured for change in weight, in treated and control mice at dose of 200 mg/kg; how it was run: as §2
P388 [17] = assay: Compound was tested against P388 Lymphocytic Leukemia for %survival of mice measured as treated versus control at dose of 200 mg/kg; how it was run: as §1
P388 [18] = assay: Toxicity against P388 Lymphocytic Leukemia and measured for number of mice survived after five days of 200 mg/kg drug administration out of 6 mice tested; how it was run: as §3
P388 [19] = assay: Toxicity was tested for P388 Lymphocytic Leukemia and measured for number of mice survived after five days of 25 mg/kg drug administration out of 6 mice tested; how it was run: as §3
P388 [20] = assay: tested for toxity against P388 Lymphocytic Leukemia and measured for number of mice survived after five days of 12.5 mg/kg drug administration out of 6 mice tested; how it was run: as §3
P388 [21] = assay: Animal weight loss was tested for P388 Lymphocytic Leukemia and measured for change in weight, in treated and control mice at dose of 1.56 mg/kg; how it was run: as §2
P388 [22] = assay: Toxicity against P388 Lymphocytic Leukemia and measured for number of mice survived after five days of 3.13 mg/kg drug administration out of 6 mice tested; how it was run: as §3
P388 [23] = assay: Compound was tested against P388 Lymphocytic Leukemia for %survival of mice measured as treated versus control at dose of 1.56 mg/kg; how it was run: as §1
P388 [24] = assay: Animal weight loss was tested for P388 Lymphocytic Leukemia and measured for change in weight, in treated and control mice at dose of 3.13 mg/kg; how it was run: as §2
P388 [25] = assay: Compound was tested against P388 Lymphocytic Leukemia for %survival of mice measured as treated versus control at dose of 3.13 mg/kg; how it was run: as §1
P388 [26] = assay: Toxicity against P388 Lymphocytic Leukemia and measured for number of mice survived after five days of 1.56 mg/kg drug administration out of 6 mice tested; how it was run: as §3
P388 [27] = assay: Toxicity against P388 Lymphocytic Leukemia and measured for number of female mice survived after five days of 25 mg/kg drug administration out of 6 mice tested
P388 [28] = assay: Toxicity against P388 Lymphocytic Leukemia and measured for number of female mice survived after five days of 6.25 mg/kg drug administration out of 6 mice tested
P388 [29] = assay: Toxicity against P388 Lymphocytic Leukemia and measured for number of female mice survived after five days of 12.5 mg/kg drug administration out of 6 mice tested
P388 [30] = assay: Toxicity was tested for P388 Lymphocytic Leukemia and measured for number of mice survived after five days of 20 mg/kg drug administration out of 6 mice tested
P388 [31] = assay: Compound was tested against P388 Lymphocytic Leukemia for %survival of mice measured as treated versus control at dose of 20 mg/kg
P388 [32] = assay: Animal weight loss was tested for P388 Lymphocytic Leukemia and measured for change in weight, in treated and control mice at dose of 2.5 mg/kg
P388 [33] = assay: Toxicity against P388 Lymphocytic Leukemia and measured for number of mice survived after five days of 5 mg/kg drug administration out of 6 mice tested
P388 [34] = assay: Toxicity against P388 Lymphocytic Leukemia and measured for change in weight, in treated and controlled mice at dose of 40 mg/kg
P388 [35] = assay: Compound was tested against P388 Lymphocytic Leukemia for %survival of mice measured as treated versus control at dose of 40 mg/kg
P388 [36] = assay: Toxicity was tested for P388 Lymphocytic Leukemia and measured for number of mice survived after five days of 40 mg/kg drug administration out of 6 mice tested
P388 [37] = assay: Animal weight loss was tested for P388 Lymphocytic Leukemia and measured for change in weight, in treated and control mice at dose of 5 mg/kg
P388 [38] = assay: Toxicity against P388 Lymphocytic Leukemia and measured for number of mice survived after five days of 2.5 mg/kg drug administration out of 6 mice tested
P388 [39] = assay: Toxicity was tested for P388 Lymphocytic Leukemia and measured for number of mice survived after five days of 10 mg/kg drug administration out of 6 mice tested
P388 [40] = assay: Compound was tested against P388 Lymphocytic Leukemia for %survival of mice measured as treated versus control at dose of 10 mg/kg
P388 [41] = assay: Animal weight loss was tested for P388 Lymphocytic Leukemia and measured for change in weight, in treated and control mice at dose of 10 mg/kg
P388 [42] = assay: Compound was tested against P388 Lymphocytic Leukemia for %survival of mice measured as treated versus control at dose of 5 mg/kg
P388 [43] = assay: Compound was tested against P388 Lymphocytic Leukemia for %survival of mice measured as treated versus control at dose of 2.5 mg/kg
P388 [44] = assay: Animal weight loss was tested for P388 Lymphocytic Leukemia and measured for change in weight, in treated and controlled mice at dose of 20 mg/kg

## CNC(=O)OCc1c(COC(=O)NC)c(-c2ccccc2)n(C)c1C
P388 [1]
  T/C: 145%
P388 [2]
  Weight loss: -3.9
P388 [3]
  No. of mice survived: 6
P388 [4]
  Weight loss: -3.3
P388 [5]
  T/C: <70%
P388 [6]
  Weight loss: -6
P388 [7]
  T/C: 90%
P388 [8]
  T/C: 135%
P388 [9]
  No. of mice survived: 6
P388 [10]
  Weight loss: -2.5
P388 [11]
  No. of mice survived: 6
P388 [12]
  Weight loss: -4.6
P388 [13]
  T/C: 130%
P388 [14]
  No. of mice survived: 5
P388 [15]
  No. of mice survived: 6

## CNC(=O)OCc1c(-c2ccccc2)c(-c2ccccc2)n(-c2ccccc2)c1COC(=O)NC
P388 [1]
  T/C: 117%
P388 [2]
  Weight loss: 0.1
P388 [3]
  No. of mice survived: 6
P388 [4]
  Weight loss: -0.2
P388 [5]
  T/C: 144%
P388 [6]
  Weight loss: -0.6
P388 [7]
  T/C: 126%
P388 [16]
  Weight loss: -2.4
P388 [11]
  No. of mice survived: 6
P388 [12]
  Weight loss: -1.1
P388 [17]
  T/C: 171%
P388 [13]
  T/C: 110%
P388 [14]
  No. of mice survived: 6
P388 [15]
  No. of mice survived: 6
P388 [18]
  No. of mice survived: 6

## CNC(=O)OCc1c(-c2ccccc2)c(-c2ccccc2)n(-c2ccc(OC)cc2)c1COC(=O)NC
P388 [1]
  T/C: 119%
P388 [2]
  Weight loss: 0.5
P388 [3]
  No. of mice survived: 6
P388 [4]
  Weight loss: 0.3
P388 [5]
  T/C: 124%
P388 [6]
  Weight loss: -1
P388 [7]
  T/C: 119%
P388 [16]
  Weight loss: -1.3
P388 [12]
  Weight loss: -0.8
P388 [17]
  T/C: 135%
P388 [13]
  T/C: 106%
P388 [19]
  No. of mice survived: 6
P388 [20]
  No. of mice survived: 6
P388 [14]
  No. of mice survived: 6
P388 [18]
  No. of mice survived: 6

## CNC(=O)OCc1c(-c2ccccc2)c(-c2ccccc2)n(C)c1COC(=O)NC
P388 [1]
  T/C: 160%
P388 [2]
  Weight loss: -3.2
P388 [3]
  No. of mice survived: 6
P388 [21]
  Weight loss: -2.3
P388 [4]
  Weight loss: -1.4
P388 [22]
  No. of mice survived: 6
P388 [6]
  Weight loss: -6.1
P388 [7]
  T/C: 160%
P388 [8]
  T/C: 138%
P388 [9]
  No. of mice survived: 6
P388 [10]
  Weight loss: -1.1
P388 [23]
  T/C: 102%
P388 [11]
  No. of mice survived: 6
P388 [24]
  Weight loss: -0.8
P388 [12]
  Weight loss: -2.5
P388 [25]
  T/C: 128%
P388 [13]
  T/C: 164%
P388 [26]
  No. of mice survived: 6
P388 [14]
  No. of mice survived: 5
P388 [15]
  No. of mice survived: 6

## CNC(=O)OCc1c(COC(=O)NC)c(C)n(-c2ccccc2)c1C
P388 [27]
  No. of mice survived: 6
P388 [1]
  T/C: 148%
P388 [28]
  No. of mice survived: 5
P388 [8]
  T/C: 134%
P388 [29]
  No. of mice survived: 5
P388 [13]
  T/C: 145%

## CNC(=O)OCc1c(COC(=O)NC)c(-c2ccccc2)n(C)c1-c1ccccc1
P388 [30]
  No. of mice survived: 6
P388 [31]
  T/C: 205%
P388 [32]
  Weight loss: -1.1
P388 [33]
  No. of mice survived: 6
P388 [34]
  Weight loss: -4.4
P388 [35]
  T/C: 124%
P388 [36]
  No. of mice survived: 6
P388 [37]
  Weight loss: -1
P388 [38]
  No. of mice survived: 6
P388 [39]
  No. of mice survived: 6
P388 [40]
  T/C: 164%
P388 [41]
  Weight loss: -2.1
P388 [42]
  T/C: 135%
P388 [43]
  T/C: 135%
P388 [44]
  Weight loss: -2.8
